Reference: PMC9540525 (Cancer, 2022)

What was measured:
[1] = tested on: advanced or unresectable solid tumors, including NENs and R/R NHL; experiment: Phase 1 study CC-90011-ST-001: efficacy; type: in vivo, human
Method in brief: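 Phase 1 open-label multicenter study; adults with advanced NENs or R/R NHL. Test compound given orally once weekly in 28-day cycles (expansion: 60 mg); reductions and interruptions of up to 4 weeks allowed. Investigator-assessed response: RECIST 1.1 (solid tumors), IWG (NHL), PCWG3 (neuroendocrine prostate); FDG PET or PET/CT confirmed CR in FDG-avid tumors. Two-sided 95% Clopper–Pearson CIs; Kaplan–Meier medians.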

[2] = tested on: progastrin‐releasing peptide [pro‐GRP]; experiment: Phase 1 study: serum progastrin-releasing peptide; type: in vivo, human; conditions: dose expansion, NENs
[3] = Phase 1 study: treatment duration, modification, exposure and disposition; type: in vivo, human; conditions: dose expansion, NEN cohort, n=16
[4] = dose escalation, cited from earlier work
[5] = tested on: solid tumor cell lines, including small cell lung cancer, and acute myeloid leukemia cell lines; conditions: solid tumor cell lines incl. SCLC, and AML cell lines; cited from earlier work
[6] = tested on: patient‐derived xenograft models; conditions: cited from earlier work

COc1ccc(-c2c(-c3ccc(C#N)c(F)c3)nc(N3CCC(N)CC3)n(C)c2=O)cc1F [CC‐90011]
Best overall response: CR ([1]; dose escalation, n = 50): 1 (2.0) no. (%)
Best overall response: NE ([1]; dose escalation, n = 50): 4 (8.0) no. (%)
Best overall response: PD ([1]; dose escalation, n = 50): 22 (44.0) no. (%)
Best overall response: PR ([1]; dose escalation, n = 50): 1 (2.0) no. (%)
Best overall response: SD ([1]; dose escalation, n = 50): 22 (44.0) no. (%)
Best overall response: SD ≥4 months ([1]; dose escalation, n = 50): 8 (16.0) no. (%)
CBR [95% CI] ([1]; dose escalation, n = 50): 20 [10.0–33.7] %
ORR [95% CI] ([1]; dose escalation, n = 50): 4 [0.5–13.7] %
mOS [95% CI] ([1]; dose escalation, n = 50): 7.8 [6.1–20.1] months
mPFS [95% CI] ([1]; dose escalation, n = 50): 3.4 [1.7–3.7] months
patients with NENs with SD lasting ≥6 months / >6 months ([1]; dose escalation, grade ≥2 NENs): seven
treatment cycle in which the patient with CR was still ongoing ([1]; dose escalation, one patient with R/R MZL, as of April 2022): 58 cycle
patients with bronchial NENs with SD after nine or more cycles ([1]; dose expansion): three
Best overall response: CR ([1]; dose expansion, n=19): 0 (0.0) no. (%)
Best overall response: NE ([1]; dose expansion, n=19): 2 (11.0) no. (%)
Best overall response: PD ([1]; dose expansion, n=19): 7 (37.0) no. (%)
Best overall response: PR ([1]; dose expansion, n=19): 0 (0.0) no. (%)
CBR [95% CI] ([1]; dose expansion, n=19): 37 [16.3–61.6] %
ORR [95% CI] ([1]; dose expansion, n=19): 0 [0.0–17.6] %
mOS [95% CI] ([1]; dose expansion, n=19): 15.6 [7.0, NE] months
mPFS [95% CI] ([1]; dose expansion, n=19): 1.8 [1.1–5.4] months
treatment cycle in which the patient with SD was still ongoing ([1]; dose expansion, one patient with bronchial NENs, as of April 2022): 46 cycle
median PFS ([1]; patients with bronchial NENs): 4.6 months
patients in whom pro-GRP levels decreased [2]: 15 of 16
patients with a pro-GRP decrease >30% [2]: 11 of 16
≥1 dose interruption due to AE [3]: 10 (63%) n (%)
dose-limiting toxicity [4]: Thrombocytopenia was the only dose‐limiting toxicity reported
maximum tolerated dose ([4]; once per week): 80 mg
nontolerated dose ([4]; once per week): 120 mg
recommended phase 2 dose (RP2D) ([4]; once per week): 60 mg
antiproliferative activity in vitro [5]: has antiproliferative activity in various solid tumor cell lines in vitro
antiproliferative activity in patient-derived xenograft models [6]: demonstrated antiproliferative activity
